Assay results taken from ChEMBL document CHEMBL1127691, “Discovery, synthesis, and bioactivity of bis(heteroaryl)piperazines. 1. A novel class of non-nucleoside HIV-1 reverse transcriptase inhibitors” (J Med Chem, 1994).
pEC50: −log10 of the molar value.

Assays:
[1] = tested on: Human immunodeficiency virus 1; assay: (§1) Effective antiviral dose required to block the spread of HIV-1D34 infection in human peripheral blood mononuclear cells; format: functional; settings: read-out: ED50 (the source's name)
How it was run: (§2)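 PBMC (1 × 10^6 cells) infected with HIV-1 D34 inoculum containing 1 ng p24, cultured at 37 °C in 5% CO2. Replication read as supernatant p24 at day 4. ED50 = 50% effective antiviral dose, estimated in some cases.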

MT2 [2] = assay: Tested for the drug concentration required to decrease HIV-1IIIb infected MT-2 cell viability compared to uninfected controls; format: functional; settings: Homo sapiens
How it was run: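 MT-2 cells with HIV-1 IIIb (MOI 0.001), 4-day culture. Viability by trypan blue exclusion. CC50 is the concentration lowering viability relative to uninfected controls; mostly estimated.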

MT2 [3] = assay: Effective antiviral dose required to block the spread of HIV-1 IIIb infection in MT-2 cells by monitoring the formation of syncytia; format: functional; settings: Homo sapiens, read-out: ED50 (the source's name)
How it was run: (§3)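 MT-2 cells infected with HIV-1 IIIb at MOI 0.001, held at 37 °C in 5% CO2. Syncytium formation scored 4 days post-infection, at peak cytopathic effect. ED50 is the dose giving 50% reduction in syncytia; some values were estimated, and ">" means 50% was not reached at the top concentration.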

[4] = Tested for the drug concentration required to decrease […] infected human peripheral blood mononuclear cell viability compared to uninfected controls; format: functional
How it was run: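 Uninfected and HIV-1 D34-infected PBMC at 37 °C, 5% CO2. Viability taken from mitogen-stimulated cell proliferation. CC50 is the concentration lowering viability relative to uninfected controls; mostly estimated.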

[5] = molecular target: Human immunodeficiency virus type 1 reverse transcriptase (Human immunodeficiency virus 1) (UniProt Q72547); assay: In vitro inhibitory activity against HIV-1 reverse transcriptase at 100 uM
How it was run: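 Recombinant HIV-1 RT (p51/p66 heterodimer, 90–95% pure, 0.0274 μM) with poly(rA) 10 μg/mL and (dT)10 primer 5 μg/mL; 8 μM α-35S-dTTP, 50 mM Tris-HCl pH 8.3, 10 mM MgCl2, 60 mM NaCl, 20 mM DTT, 0.05% NP-40. 37 °C, 15 min; TCA-precipitated label counted on filters. Percent inhibition at 100 μM, mean of at least two determinations.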

[6] = Selective index is the ratio of inhibitory concentrations of cellular DNA polymerase alpha to HIV-1 reverse transcriptase
How it was run: (§4)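 Index = IC50 for cellular DNA polymerase α or δ divided by IC50 for HIV-1 RT. RT IC50 measured with recombinant RT and poly(rA):oligo(dT)10 template:primer.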

[7] = Selective index is the ratio of inhibitory concentrations of cellular DNA polymerase delta to HIV-1 reverse transcriptase; how it was run: as §4
[8] = as §1; format: functional; settings: read-out: ED50 (the source's name); how it was run: as §2
MT2 [9] = assay: Effective antiviral dose required to block the spread of HIV-1 IIIb infection in MT-2 cells by monitoring the formation of syncytia.; format: functional; settings: Homo sapiens, read-out: ED50 (the source's name); how it was run: as §3

Row | SMILES | pEC50 [1] | pEC50 (MT2 [3]) | inhibition [5] [%] | Selectivity index [6] | Selectivity index [7] | pEC50 [8] | pEC50 (MT2 [9]) | CC50 (MT2 [2]) [nM] | CC50 [4] [nM]
1 | COc1ccc2[nH]c(C(=O)N3CCN(c4ncccc4NC(C)(C)C)CC3)cc2c1 | 8.00 | 6.66 | 86 | > 83 | > 83 |  |  | > 22000 | 
2 | CCNc1ccccc1N1CCN(C(=O)c2cc(C)c(OC)c(C)c2)CC1 |  |  | 21 |  |  | < 6.00 |  |  | ~10000
3 | CCNc1cccnc1N1CCN(Cc2cc(C)c(OC)c(C)c2)CC1 | 6.00 |  | 73 | 30 | > 60 |  | 5.70 | 15000 | > 10000

Continued, in another order:

Row | pEC50 [1] | pEC50 (MT2 [3]) | inhibition [5] [%] | Selectivity index [6] | Selectivity index [7] | pEC50 [8] | pEC50 (MT2 [9]) | SMILES | CC50 (MT2 [2]) [nM] | CC50 [4] [nM]
4 | 9.00 | 6.52 | 96 | 1100 | 10000 |  |  | CC(C)Nc1cccnc1N1CCN(C(=O)c2cc3ccccc3[nH]2)CC1 | > 27000 | > 10000
5 | 8.00 | 6.52 |  | 1500 | 2800 |  |  | CCNc1cccnc1N1CCN(C(=O)c2cc3ccccc3[nH]2)CC1 | > 30000 | > 10000
6 | 8.00 | 6.64 | 89 | 233 | 1670 |  |  | CC(C)(C)Nc1cccnc1N1CCN(C(=O)c2cc3cc(F)ccc3[nH]2)CC1 | > 23000 | 
7 | 8.00 | 6.70 | 89 | 225 | 2500 |  |  | CC(C)(C)Nc1cccnc1N1CCN(C(=O)c2cc3ccccc3[nH]2)CC1 | > 2400 | 10000
